# Experimental data from different studies.
# Compare with care: the assays were run in different laboratories.
# Target: Ephrin type-B receptor 4 (EPHB4, Homo sapiens, UniProt P54760)
# Sequence (P54760 16-987, as in one of the studies): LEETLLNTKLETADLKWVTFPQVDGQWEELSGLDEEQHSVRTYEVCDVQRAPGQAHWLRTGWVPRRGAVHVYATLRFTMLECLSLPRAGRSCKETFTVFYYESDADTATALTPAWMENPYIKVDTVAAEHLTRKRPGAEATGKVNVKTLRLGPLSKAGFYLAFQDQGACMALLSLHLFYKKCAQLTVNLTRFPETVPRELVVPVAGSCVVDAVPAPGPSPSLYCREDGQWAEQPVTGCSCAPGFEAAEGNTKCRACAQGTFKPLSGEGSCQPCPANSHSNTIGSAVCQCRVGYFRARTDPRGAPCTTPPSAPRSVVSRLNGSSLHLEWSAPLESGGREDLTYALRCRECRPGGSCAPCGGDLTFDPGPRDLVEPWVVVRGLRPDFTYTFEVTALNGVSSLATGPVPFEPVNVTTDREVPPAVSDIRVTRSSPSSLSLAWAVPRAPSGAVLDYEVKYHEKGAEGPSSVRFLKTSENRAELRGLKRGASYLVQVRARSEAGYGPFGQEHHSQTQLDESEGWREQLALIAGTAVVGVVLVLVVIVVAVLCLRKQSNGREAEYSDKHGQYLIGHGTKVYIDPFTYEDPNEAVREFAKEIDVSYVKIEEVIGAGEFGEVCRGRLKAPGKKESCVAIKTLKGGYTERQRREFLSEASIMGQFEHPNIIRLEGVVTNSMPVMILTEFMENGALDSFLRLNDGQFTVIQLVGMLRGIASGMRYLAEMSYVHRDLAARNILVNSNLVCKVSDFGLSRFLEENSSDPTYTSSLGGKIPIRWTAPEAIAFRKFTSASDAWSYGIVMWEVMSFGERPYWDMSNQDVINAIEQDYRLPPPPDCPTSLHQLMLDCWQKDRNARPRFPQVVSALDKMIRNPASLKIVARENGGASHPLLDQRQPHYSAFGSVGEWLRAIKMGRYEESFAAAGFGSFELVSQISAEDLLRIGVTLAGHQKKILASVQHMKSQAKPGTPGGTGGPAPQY
SMILES,test,setting,remaining binding [%]
CN(C)C(=O)Cn1cc(-c2nc(C3(c4ccc(-c5cnc(N)nc5)cc4)CC3)no2)cn1,"cell-free assay, competition with immobilised ligand",1 µM,100
CC1CCCN1c1nccc(-c2cnn3ncccc23)n1 (stereo not drawn),binding,1 µM,100
O=c1nc(-c2ccccn2)sc2ccccc12,"cell-free assay, competition with immobilised ligand",1 µM,100
O=C(c1ccc(Nc2ncc(Cl)c(-c3ccc(Cl)s3)n2)cc1)N1CCC(N2CCCC2)CC1,"binding, competition with immobilised ligand",1 µM,67
COc1cnc(Nc2cccc(S(N)(=O)=O)c2)nc1N1CCN(c2ccccc2)C(=O)C1,"binding, competition with immobilised ligand",1 µM,100
F[C@@H]1CCN(c2nccc(-c3cnn4ncccc34)n2)C1,binding,1 µM,90
CCN1CCN(Cc2ccc(C(=O)Nc3ccc(C)c(Oc4ccc5c(c4)CC(=O)N5)c3)cc2C(F)(F)F)CC1,"binding, competition with immobilised ligand",1 µM,90
O=C(NCCCN1CCOCC1)c1ccc(Nc2nccc(-c3cc4ccccc4s3)n2)cc1,"binding, competition with immobilised ligand",1 µM,78
C=CC(=O)N1CCC(C(=O)NCC(=O)N2CCN(c3nc(-c4cnc(N)nc4C(F)F)nc(N4CCOCC4)n3)CC2)CC1,"binding, competition with immobilised ligand",1 µM,100
C[C@@H](c1ccc(-n2cnc3c(N)ncnc32)cc1)N1CCc2nn(C)c(Cc3ccccc3)c2C1=O,"binding, competition with immobilised ligand",0.1 µM,95
COc1ccnn2ncc(-c3ccnc(N(C)C)n3)c12,binding,1 µM,86
Cn1cc(Cl)c2c(Oc3c(F)cc(Nc4cc(Cl)nc(N)n4)cc3F)ccnc21,"cell-free assay, competition with immobilised ligand",0.1 µM,100
O=C(NCC1CCOCC1)c1n[nH]cc1NC(=O)c1c(F)cccc1F,"binding, competition with immobilised ligand",1 µM,100
C[C@@H]1CCN(c2nccc(-c3cnn4ncccc34)n2)C1,binding,1 µM,100
O=C(NCCCN1CCOCC1)c1ccc(Nc2ncc(Cl)c(-c3ccc(Cl)s3)n2)cc1,"binding, competition with immobilised ligand",1 µM,91
CCC(=O)N[C@H]1CC[C@@H](C(=O)N(C)c2ccc(-c3nc4ccccc4o3)cc2)C1,"cell-free assay, competition with immobilised ligand",1 µM,73
Cc1cnn2ncc(-c3ccnc(N(C)C)n3)c2c1,binding,1 µM,94
Cc1noc([C@H]2C[C@@H](c3ccc(C(F)(F)F)cc3)CN(C(=O)N3CCS(=O)(=O)C3)C2)n1,"cell-free assay, competition with immobilised ligand",1 µM,100
Nc1ncc2c(n1)-c1c([nH]c3ccc(C#CC4CC4)cc13)CCCC2,"binding, competition with immobilised ligand",1 µM,100
CN(CCCC(F)(F)F)c1nccc(-c2cnn3ncccc23)n1,binding,1 µM,93
CCOC(=O)c1cc2cc(-c3cc(C(=O)NCc4ccc(C(=O)O)cc4)nn3C)ccc2[nH]1,"cell-free assay, competition with immobilised ligand",0.1 µM,99
